# Assay outcomes deposited in PubChem by several laboratories.
# NR1D1 modulator – modulates human Rev-erb alpha binding to DNA; P20393; Rev-erbα–FITC-DNA binding, fluorescence polarization, 90 min; activity, % at 10 µM; 0.79% of 370,000 active; AID 1259318;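 active means activity above about 14%, limit read from the data; passing the limit was not always enough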;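 further: 0% = DMSO wells with 35 nM protein and 100% = DMSO wells with 750 nM protein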
# Target sequence (P20393 whole entry, looked up): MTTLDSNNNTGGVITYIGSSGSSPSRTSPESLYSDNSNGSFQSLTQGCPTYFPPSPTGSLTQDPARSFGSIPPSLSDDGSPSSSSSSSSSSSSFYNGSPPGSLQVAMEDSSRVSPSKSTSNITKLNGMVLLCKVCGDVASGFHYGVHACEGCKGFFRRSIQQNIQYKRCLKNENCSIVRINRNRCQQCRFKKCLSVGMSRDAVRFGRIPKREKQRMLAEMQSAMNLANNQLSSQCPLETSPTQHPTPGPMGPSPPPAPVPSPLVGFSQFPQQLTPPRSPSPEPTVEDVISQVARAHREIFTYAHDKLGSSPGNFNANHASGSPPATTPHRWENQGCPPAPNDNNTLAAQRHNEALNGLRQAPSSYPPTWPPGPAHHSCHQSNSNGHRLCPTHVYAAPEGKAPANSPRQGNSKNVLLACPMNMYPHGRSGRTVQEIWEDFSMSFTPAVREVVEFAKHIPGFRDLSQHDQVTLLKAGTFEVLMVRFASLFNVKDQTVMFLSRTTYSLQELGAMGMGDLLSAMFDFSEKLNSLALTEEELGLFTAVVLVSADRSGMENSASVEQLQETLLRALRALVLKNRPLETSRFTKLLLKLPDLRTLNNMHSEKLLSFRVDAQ
# NR2E3 ag-1 – human photoreceptor-specific nuclear receptor agonism; inhibition of corepressor binding, % at 3.98 µM; CHO-S Gal4-NCOR/VP16-NR2E3 two-hybrid, luciferase; 0.35% of 360,000 active;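 active means inhibition above the mean of all tested compounds plus 3 SD, cut at about 70% in these data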;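 further: 0% = DMSO with NR2E3 transfected cells and 100% = cells lacking NR2E3 construct; higher means lower luciferase signal from less NR2E3 corepressor binding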
# NR2E3 ag-2 – activates human photoreceptor nuclear receptor NR2E3; Q9Y5X4; GST-NR2E3/biotin-RetCOR TR-FRET, 1536-well; inhibition of corepressor binding, % at 4.78 µM; 0.12% of 320,000 active;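 active means percent inhibition above the cutoff of mean plus 3 SD of all tested compounds, set per screening campaign, cut at about 20% in these data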;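 further: 0% = DMSO wells and 100% = biotin wells as full block of FRET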
#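 Test system: GST-NR2E3 and biotin-RetCOR proteins | Quantity: 1.35 nM GST-tagged NR2E3 final | Medium: Tris pH 7.5 | Also added: 7 nM biotin-RetCOR | Dosing: Compound at 4.8 µM, single dose | Timing: 5 h at 4 °C | Detection: Time-resolved FRET | Read-out basis: Percent inhibition | Benchmarks: Biotin wells as high control, 0.6% DMSO wells as low control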
# PG9 Ab binder – binds the HIV-1 gp120 antibody PG9; inhibition, % at 6.7 µM; 0.43% of 360,000 active; TR-FRET gp120-PG9 antibody binding; in the data active means inhibition above about 8.5%
# NR1D1 mod conf – confirmation of modulators of human Rev-erb alpha DNA binding; shares compounds with NR1D1 modulator; Rev-erb alpha FITC-DNA binding, fluorescence polarization, 90 min; activation, % at 25 µM; 61% of 3,000 active; AID 1259319;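 active means activation at or above a set limit, or at least 3 SD above the negative control mean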;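 further: 0% = 35 nM protein with DMSO and 100% = 750 nM protein high control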
# RORg counter – counter-screen for Rev-erb alpha modulators: RORgamma DNA binding. shares compounds with NR1D1 modulator. purified RORgamma protein-FITC-DNA binding, fluorescence polarization. IC50, µM. 8% of 910 active. AID 1259320;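 active means Compounds whose fitted half-maximal concentration for disrupting protein-DNA binding is below 10 micromolar; the record names Rev-erb in its text, so the target is in doubt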
# * = called active by the depositor; i = inactive; nt = no result shown. Sampled rows, rich in hits. Any-hit rate of the full collection: about 1.5%.
SMILES,NR1D1 modulator,NR2E3 ag-1,NR2E3 ag-2,PG9 Ab binder,NR1D1 mod conf,others
CCOC(=O)c1c(C)nc2c(c1-c1ccc(OC)c(OC)c1)C(=O)c1ccccc1-2,52.8*,5.1,-2.8,1.6,47.0*,
Cc1ccc(S(=O)(=O)NCC2CCCO2)cc1 (stereo not given),5.3,12.6,-2.0,-4.0,nt,
COC(=O)[C@@]12CCCCN1[C@H](c1ccc(-c3cc(C(C)=O)cs3)cc1)[C@H]1C(=O)N(C)C(=O)[C@H]12,30.5*,-5.3,2.8,0.5,21.8*,
O=S1(=O)c2ccc(N3CC[C@H](O)C3)cc2O[C@H]2CCN1C2,2.8,nt,nt,nt,nt,
CCOC(=O)Nc1ccc2c(COC(=O)CNS(=O)(=O)c3ccc(NC(C)=O)cc3)cc(=O)oc2c1,54.5*,-6.6,4.8,6.0,34.7*,RORg counter=>40
C=C[C@@]1(C)CC(=O)[C@@]2(O)[C@](C)(O1)[C@@H](OC(C)=O)[C@@H](O)C1C(C)(C)CC[C@H](O)[C@@]12C (stereo not given in full),-8.6,nt,nt,nt,nt,
COc1ccccc1NC(=O)c1cnc(SCC(=O)NCCc2ccccc2)n(C)c1=O,13.8*,-19.8,0.1,2.2,31.9*,RORg counter=i
COCCCN1C(=O)[C@H](CC(=O)NCc2ccccc2)[C@]2(C(=O)OC)CCCCC=C12,0.3,nt,nt,nt,nt,
O=C(c1ccccc1)c1nn(-c2ccc(Cl)cc2)cc1C(=O)c1cc2ccccc2oc1=O,33.9*,-13.1,4.1,-1.5,-8.1,
O=C(O)c1ccc(Cn2c(SCc3cc(=O)n4cc(Br)ccc4n3)nc3ccsc3c2=O)cc1,-3.8,nt,2.3,5.5,nt,
CCNC(=O)Cn1cc(C(F)(F)F)cc(Cl)c1=O,6.5,-24.2,-2.6,-0.8,nt,
O=C(Nc1ccc(C(F)(F)F)cc1)c1cc(-c2cccnc2)nc2ccc(Br)cc12,33.9*,19.9,7.9,0.1,21.6*,
O=C(COc1nc2ccccc2nc1N1CCOCC1)N1CCc2ccccc21,96.5*,4.0,nt,-2.3,61.6*,RORg counter=4.34*
O=C(Nc1nc2ncccn2c1-c1ccc(F)cc1)C1CC1,-1.3,nt,nt,nt,nt,
CCCNC(=O)c1c(NC(=O)C2COc3ccccc3O2)sc2c1CCCC2 (stereo not given),48.8*,-25.6,-2.9,0.2,3.8,
COc1ccc(-c2nnc(NC(=O)Cc3ccccc3)s2)c(OC)c1,40.8*,-1.8,5.1,4.8,19.3*,
Cc1cc2c(Nc3ccccc3)ncnc2s1,-3.6,-12.1,1.6,-0.6,nt,
O=C(O)CCC(=O)Nc1ccc(N=Nc2ccccc2)cc1,nt,-7.6,nt,nt,nt,
CCC[C@H]1[C@@H](NC(=O)c2cccc(C(F)(F)F)c2)CC[C@@]23CCCN2C(=O)CCC[C@@H]13,-5.8,nt,nt,nt,nt,
NC1=CC(=O)c2cccc3cccc1c23,nt,nt,-3.6,nt,nt,
COc1ccc(-c2c(C(F)(F)F)oc3cc(OCC(=O)Nc4ccccc4C(F)(F)F)ccc3c2=O)cc1OC,37.0*,-28.7,2.2,-1.5,20.1*,
CC1(C)CC(=O)c2c(O)cc(OCC(=O)Nc3ccc(S(N)(=O)=O)cc3)cc2O1,8.2,-26.6,3.9,-0.1,nt,
COc1cnc(-c2ccccn2)[nH]c1=O,1.5,9.2,1.2,0.4,nt,
COc1ccc2c(-c3ccccc3)cc(SC(C)C(N)=O)nc2c1 (stereo not given),19.1*,9.2,6.0,0.7,18.3*,
CC1(C)CC2CC(C)(CN2C(=O)c2cc(-c3ccccc3)on2)C1 (stereo not given),28.9*,-43.0,1.4,-0.7,-3.3,
SMILES,NR1D1 modulator,NR2E3 ag-1,NR2E3 ag-2,PG9 Ab binder,NR1D1 mod conf,others
CC(C)OCCCNc1nc2c(-c3ccccc3)nnn2c2ccccc12,nt,nt,6.0,nt,nt,
CCCCc1nnc(NC(=O)C2CCN(c3ncnc4sc(C)c(C)c34)CC2)s1,18.9*,3.1,0.4,3.9,11.2,
O=C(CCS(=O)(=O)c1ccccc1)N(CCCN1CCOCC1)c1nc2ccccc2s1,11.2,-42.9,-2.1,0.8,nt,
CCc1ccc(-c2cc3c(=O)n(CC(=O)N4CCCCCC4)nc(C)n3n2)cc1,7.8,-19.4,2.0,-0.8,nt,
Cc1cc(C(=O)NNC(=O)Nc2ccc(Cl)cc2)no1,-3.2,-2.0,3.1,-1.0,nt,
COC(=O)[C@]12C[C@H](CC(=O)NCc3cccc4ccccc34)C(=O)N(CCC3=CCCCC3)C1=C[C@H](C(C)C)O[C@@H]2C1CC1,-1.1,nt,nt,nt,nt,
O=C(CCCn1c(=S)[nH]c2cc3c(cc2c1=O)OCO3)NCCc1ccc(Cl)cc1,17.6,15.5,nt,3.6,nt,
O=C(NCCc1ccccc1)c1ccc2c(c1)S(=O)(=O)c1cc(Cl)ccc1C2=O,67.8*,13.8,-1.3,-3.3,63.4*,RORg counter=>40
NS(=O)(=O)c1ccc(CCNC(=O)c2ccc(Cn3c(=O)[nH]c4ccccc4c3=O)cc2)cc1,19.3*,-14.6,-3.3,8.4,1.1,
COc1ccccc1Oc1ccc2c(c1)C(=O)N(c1ccc(C)cc1)C2=O,28.4*,-49.6,-0.7,0.7,30.7*,
COc1ccccc1Cc1c(-c2cccc(Cl)c2)nc2c(C)cc(Br)cn12,22.3*,-5.2,nt,2.2,10.8*,
COCCCNC(=O)c1ccc(Cn2c(=O)c3ccccc3n(Cc3ccc(C(C)C)cc3)c2=O)cc1,1.6,nt,nt,nt,nt,
COC(=O)Cn1c(=NC(=O)c2ccc(S(=O)(=O)N3CCc4ccccc4C3)cc2)sc2cc(OC)ccc21,39.5*,-9.1,2.9,6.5,2.2,
COc1ccc(CNC(=O)c2ccc(-c3ccccc3)cc2)cc1,nt,-83.5,0.3,4.6,nt,
COC(=O)c1cn(-c2ccc3c(c2)[C@]2(CC(=O)N(C)C2c2ccccc2)C(=O)N3CC(C)C)nn1 (stereo not given in full),-1.3,nt,nt,nt,nt,
COc1ccccc1N(C)S(=O)(=O)c1ccc(Cl)c(C(=O)OCc2c(C)noc2C)c1,18.1*,1.1,-1.4,0.2,16.8,
Cc1c(C(=O)Nc2cccc(S(=O)(=O)N3CCOCC3)c2)oc2ccc(Br)cc12,16.4*,-9.5,nt,1.5,-1.9,
COCCNc1nc2c(-c3cccc(C(F)(F)F)c3)nnn2c2ccccc12,51.8*,-38.9,1.4,-2.2,18.1*,
COc1ccc(C(=O)/C=C(\Nc2ccc(Br)c(C)c2)c2ccc(OC)cc2OC)c(OC)c1,-0.2,nt,nt,nt,nt,
CC[n+]1ccc(/C=C/c2c[nH]c3ccccc23)cc1,133.6*,3.6,-0.2,-8.7,130.9*,RORg counter=>40
NS(=O)(=O)c1ccc(CCNc2nc3c(-c4cccc(F)c4)nnn3c3ccccc23)cc1,81.7*,3.5,1.8,-0.6,82.7*,RORg counter=>40
NC1=C(Cl)C(=O)c2ccccc2C1=O,-12.7,1.0,nt,-8.2,nt,
CCN(CC)c1ccc(S(=O)(=O)N2CCCCC2)cc1NC(=O)C1CSC2(C)CCC(=O)N12 (stereo not given),22.8*,-2.1,1.3,0.7,21.7*,
CCCCNC(=O)C[C@H]1C[C@@]2(C(=O)OC)C(=C[C@H](C(C)C)O[C@@H]2C2CC2)N(CCc2ccc(OC)c(OC)c2)C1=O,-3.3,nt,nt,nt,nt,
Cc1cc2cc3c(cc2nc1SCC(=O)Nc1ccccc1)CCC3,33.2*,2.6,0.1,-0.9,15.4,
Cc1ccc2c(COC(=O)c3n[nH]c4ccccc34)cc(=O)oc2c1,17.1*,-91.5,-5.5,6.1,14.6,
